According to ChEMBL document CHEMBL4257476, “Design, synthesis and biological evaluation of novel 5-hydroxy-2-methyl-4H-pyran-4-one derivatives as antiglioma agents” (Medchemcomm, 2018):

Columns and labels:
U-87 MG [1] = experiment: Antiproliferative activity against human U87 cells by MTT assay; type: functional, cell-based, U-87MG ATCC
Outline: (§1)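 MTT viability: cells grown in DMEM with 10% FBS, 2 mM L-glutamine and penicillin/streptomycin at 37 °C, 5% CO2. Seeded 5000/well for 12 h. Compound diluted 1000× from DMSO stock (final DMSO <0.1%). MTT conversion to formazan for 4 h, absorbance at 562 nm. 4 replicate wells per concentration, at least three runs.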

[2] = target: Isocitrate dehydrogenase [NADP] cytoplasmic (Homo sapiens, UniProt O75874, R132H); experiment: Inhibition of His-tagged recombinant human IDH1 R132H mutant expressed in Escherichia coli Rosetta (DE3) preincubated for 30 mins followed by NADPH/alpha-KG addition and measured after 1 hr
Outline: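 His-tagged mutant human IDH1 expressed from pET28a in E. coli Rosetta (DE3) with 1 mM IPTG, purified on Ni-NTA with imidazole step elution. Enzyme and compound preincubated 30 min at room temperature in 50 mM Tris, 200 mM NaCl, 5 mM β-mercaptoethanol, 2 mM MgSO4, 10% glycerol. MgCl2, NADPH and α-KG then added, 1 h at 37 °C; NADPH consumption read at 340 nm.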

HT-1080 [3] = experiment: Antiproliferative activity against human HT1080 cells by MTT assay; type: functional, cell-based; outline: as §1
U-87 MG [4] = experiment: Inhibition of colony formation of human U87 cells after 8 days by Giemsa-Wright staining-based assay; type: functional, cell-based; conditions: U-87MG ATCC
Outline: (§2)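 Colony formation: 200 cells/well in 6-well plates, 2 mL medium, treated 8 days with DMSO control or compound. Cells then washed three times with cold PBS, fixed in 95% cold MeOH for 15 min, and stained with Giemsa-Wright. Colonies counted by eye at least three times.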

HT-1080 [5] = experiment: Antimigratory activity in human HT1080 cells assessed as scratch area at 1 uM after 12 hrs (reference value: 23.3%); type: functional
HT-1080 [6] = experiment: Antimigratory activity in human HT1080 cells assessed as scratch area at 1 uM after 6 hrs (reference value: 58.7%); type: functional
HT-1080 [7] = experiment: Inhibition of colony formation of human HT1080 cells at 1 uM after 8 days by Giemsa-Wright staining-based assay relative to control; type: functional; conditions: HT-1080, 192 h; outline: as §2
HT-1080 [8] = experiment: Inhibition of colony formation of human HT1080 cells at 0.5 uM after 8 days by Giemsa-Wright staining-based assay relative to control; type: functional; conditions: HT-1080, 192 h; outline: as §2
U-87 MG [9] = experiment: Inhibition of colony formation of human U87 cells at 1 uM after 8 days by Giemsa-Wright staining-based assay relative to control; type: functional, U-87MG ATCC; conditions: 192 h; outline: as §2
[10] = test system: Isocitrate dehydrogenase [NADP] cytoplasmic (Homo sapiens), O75874 [R132H]; experiment: Inhibition of IDH1 […] cells assessed as decrease in D-2HG levels at 1 uM after 48 hrs by HPLC-MS analysis relative to control; type: cell-based
Outline: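 HT1080 cells (1×10^5/well, 6-well plates) attached overnight in DMEM with 10% dialyzed FBS. Treated 48 h with rising compound concentrations in 2 mL medium. Quantified by SIM at 147 Da from peak area against an authentic D-2HG standard curve.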

U-87 MG [11] = experiment: Antimigratory activity in human U87 cells assessed as migration rate at 1 uM after 24 hrs by scratch assay (reference value: 17.5%); type: functional, U-87MG ATCC
U-87 MG [12] = experiment: Antimigratory activity in human U87 cells assessed as migration rate at 1 uM after 12 hrs by scratch assay (reference value: 51.3%); type: functional, U-87MG ATCC
U-87 MG [13] = experiment: Inhibition of colony formation of human U87 cells at 0.5 uM after 8 days by Giemsa-Wright staining-based assay relative to control; type: functional, U-87MG ATCC; conditions: 192 h; outline: as §2
HT-1080 [14] = experiment: Antimigratory activity in human HT1080 cells assessed as scratch area at 10 uM after 12 hrs (reference value: 23.3%); type: functional
HT-1080 [15] = experiment: Antimigratory activity in human HT1080 cells assessed as scratch area at 10 uM after 6 hrs (reference value: 58.7%); type: functional

Sequence of Isocitrate dehydrogenase [NADP] cytoplasmic (O75874 2-414 R132H limits assumed): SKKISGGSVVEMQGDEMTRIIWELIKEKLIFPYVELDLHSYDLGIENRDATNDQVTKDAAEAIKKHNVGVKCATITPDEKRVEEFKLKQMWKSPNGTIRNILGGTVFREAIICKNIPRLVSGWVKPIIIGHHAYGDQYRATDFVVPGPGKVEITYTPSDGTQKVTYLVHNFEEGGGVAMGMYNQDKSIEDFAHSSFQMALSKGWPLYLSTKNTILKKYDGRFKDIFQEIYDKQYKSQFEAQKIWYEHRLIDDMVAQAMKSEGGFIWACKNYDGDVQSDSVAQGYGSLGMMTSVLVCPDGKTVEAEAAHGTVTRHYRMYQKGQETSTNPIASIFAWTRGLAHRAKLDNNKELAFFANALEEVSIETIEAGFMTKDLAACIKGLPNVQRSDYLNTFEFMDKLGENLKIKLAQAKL
Sequence of Isocitrate dehydrogenase [NADP] cytoplasmic (Homo sapiens), O75874 [R132H] (O75874 whole entry R132H): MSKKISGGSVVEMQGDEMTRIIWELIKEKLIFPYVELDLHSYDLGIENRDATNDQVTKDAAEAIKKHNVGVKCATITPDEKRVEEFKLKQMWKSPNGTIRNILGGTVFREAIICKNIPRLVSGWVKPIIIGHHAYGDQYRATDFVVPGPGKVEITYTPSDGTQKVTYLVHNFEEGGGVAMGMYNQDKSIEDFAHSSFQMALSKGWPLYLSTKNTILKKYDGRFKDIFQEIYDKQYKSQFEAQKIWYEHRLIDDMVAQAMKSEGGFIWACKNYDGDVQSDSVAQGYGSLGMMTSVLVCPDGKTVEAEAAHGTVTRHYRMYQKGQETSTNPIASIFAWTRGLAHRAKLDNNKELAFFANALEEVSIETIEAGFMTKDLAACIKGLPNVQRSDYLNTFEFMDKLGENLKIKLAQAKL

Compound	IC50 (U-87 MG [1])	IC50 [2]	IC50 (HT-1080 [3])	other results
Cc1cc(=O)c(O)c(Cc2ccc(OCc3ccccc3)cc2)o1	> 50 µM	> 50 µM	> 50 µM	–
Cc1cc(=O)c(O)c(C(c2ccc(CCc3ccccc3)cc2)c2oc(C)cc(=O)c2O)o1	27.2 µM	> 50 µM	> 50 µM	–
Cc1cc(=O)c(O)c(Cc2ccc(F)cc2)o1	> 50 µM	> 50 µM	> 50 µM	–
Cc1cc(=O)c(O)c(C(c2ccc(OCc3ccc([N+](=O)[O-])cc3)cc2)c2oc(C)cc(=O)c2O)o1	> 50 µM	> 50 µM	3.06 µM	–
CCCOc1ccc(C(c2oc(C)cc(=O)c2O)c2oc(C)cc(=O)c2O)cc1	29.5 µM	> 50 µM	26.6 µM	–
Cc1cc(=O)c(O)c(C(c2ccc(OCc3ccccc3)cc2)c2oc(C)cc(=O)c2O)o1	4.6 µM	23.1 µM	1.43 µM	inhibition (U-87 MG [4]): Dose-dependent effect; Activity (HT-1080 [5]): 43.5%; Activity (HT-1080 [6]): 61%; inhibition at 1 µM (HT-1080 [7]): 99.5%; inhibition at 0.5 µM (HT-1080 [8]): 75%; inhibition at 1 µM (U-87 MG [9]): 96.8%; inhibition [10]: 86.5%; Activity (U-87 MG [11]): 69.5%; Activity (U-87 MG [12]): 82.8%; inhibition at 0.5 µM (U-87 MG [13]): 11.3%
Cc1cc(=O)c(O)c(Cc2ccc(Cl)cc2)o1	> 50 µM	> 50 µM	> 50 µM	–
COc1ccc(COc2ccc(C(c3oc(C)cc(=O)c3O)c3oc(C)cc(=O)c3O)cc2)cc1	5.2 µM	32 µM	2.6 µM	–
Cc1cc(=O)c(O)c(Cc2ccccc2)o1	> 50 µM	> 50 µM	> 50 µM	–
C=CCOc1ccc(C(c2oc(C)cc(=O)c2O)c2oc(C)cc(=O)c2O)cc1	30.9 µM	> 50 µM	28.3 µM	–
Cc1cc(=O)c(O)c(Cc2ccc(C(F)(F)F)cc2)o1	> 50 µM	> 50 µM	24.4 µM	–
Cc1ccccc1C(C(=O)NC1CCCCC1)N(C(=O)Cn1ccnc1C)c1cccc(F)c1 (stereo not given)	20.1 µM	0.08 µM	–	Activity (HT-1080 [14]): 56%; inhibition [10]: 86.9%; Activity (U-87 MG [11]): 51%; Activity (HT-1080 [15]): 70%; Activity (U-87 MG [12]): 84%
